The text below walks through data of ChEMBL document CHEMBL1137174, “Synthesis and structural-activity relationships of 3-hydroxyquinazoline-2,4-dione antibacterial agents” (2004).

Converted amounts (≈) assume the structure as drawn.

Experiment [1] has as its system Escherichia coli. In words: Minimum inhibitory concentration required against Gram-negative Escherichia coli WT. Format: functional. The method in brief:
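Standard microtitration MIC determination against wild-type E. coli strain MC4100.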

Experiment [2] relates to Escherichia coli. The experiment can be described thus: Minimum inhibitory concentration required against Gram-negative Escherichia coli LKY. Format: functional. The method in brief:
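Standard microtitration MIC determination against E. coli LKY, a cell-wall-deficient, semi-permeable strain.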

The test system of experiment [3] is Escherichia coli. The experiment can be described thus: Minimum inhibitory concentration required against Gram-negative Escherichia coli TLC. Format: functional.
The subject of a further experiment is Enterococcus faecalis. In words: Minimum inhibitory concentration required against Gram-positive Enterococcus faecalis. It counts as functional.
The subject of a further experiment is Staphylococcus aureus. In words: Minimum inhibitory concentration required against Gram-positive Staphylococcus aureus. It counts as functional.
In a further experiment the test system is Streptococcus pyogenes. The experiment can be described thus: Minimum inhibitory concentration required against Gram-positive Streptococcus pyogenes. Format: functional.
In experiment [4] the target is DNA gyrase (Escherichia coli) (UniProt P0AES6+P0AES4). In words: Concentration required to inhibit in vitro DNA gyrase activity isolated from Escherichia coli. Format: protein-complex assay. In a few lines: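 DNA gyrase isolated and purified from E. coli H560. The end point is the lowest drug concentration […] that gives detectable cleavage of relaxed bacterial Col E1 plasmid DNA. Cleavage is read by agarose gel electrophoresis with ethidium bromide staining.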

In the case of `CN[C@@H](C)[C@@H]1CCN(c2cc3c(cc2F)c(=O)n(O)c(=O)n3C2CC2)C1`, the MIC – broadly, the lowest concentration found to suppress growth – in the experiment with Escherichia coli [1] was found to be 32 µg/mL (≈ 88.3 µM); against Escherichia coli [2], 4 µg/mL (≈ 11 µM); in the experiment with Escherichia coli [3], 2 µg/mL (≈ 5.52 µM); against Enterococcus faecalis it was 16 µg/mL (≈ 44.1 µM); in the experiment with Staphylococcus aureus it was 16 µg/mL (≈ 44.1 µM); against Streptococcus pyogenes, 2 µg/mL (≈ 5.52 µM). The molecule further registered an Activity in experiment [4] of 6.2 µM.

As to `O=c1c2cc(F)c(N3CCC(CNCC(F)(F)F)C3)cc2n(C2CC2)c(=O)n1O` (configuration not stated), the MIC in the experiment with Escherichia coli [1] is greater than 64 µg/mL; against Escherichia coli [2] it was 1 µg/mL (≈ 2.4 µM); in the experiment on Escherichia coli [3], 0.5 µg/mL (≈ 1.2 µM); in the experiment on Enterococcus faecalis, 16 µg/mL (≈ 38.4 µM); with Staphylococcus aureus, 4 µg/mL (≈ 9.61 µM); with Streptococcus pyogenes, 16 µg/mL (≈ 38.4 µM). Besides, the Activity in experiment [4] amounted to 8 µM.

Consider `O=c1c2cc(F)c(N3CCCC3)cc2n(CC2CC2)c(=O)n1O`, for which the MIC against Escherichia coli [1] was 32 µg/mL (≈ 100 µM); with Escherichia coli [2], 0.5 µg/mL (≈ 1.57 µM); in the experiment on Escherichia coli [3], 0.5 µg/mL (≈ 1.57 µM); with Enterococcus faecalis it was 64 µg/mL (≈ 200 µM); in the experiment on Staphylococcus aureus, 8 µg/mL (≈ 25.1 µM); in the experiment on Streptococcus pyogenes it was 8 µg/mL (≈ 25.1 µM). The molecule further showed an Activity in experiment [4] of 13 µM.

Regarding `N[C@H]1CCN(c2c(F)cc3c(=O)n(O)c(=O)n(C4CC4)c3c2Cl)C1`, the MIC against Escherichia coli [1] worked out at 2 µg/mL (≈ 5.64 µM); in the experiment on Escherichia coli [2], 0.5 µg/mL (≈ 1.41 µM); in the experiment with Escherichia coli [3] it was 1 µg/mL (≈ 2.82 µM); in the experiment with Enterococcus faecalis, 32 µg/mL (≈ 90.2 µM); against Staphylococcus aureus, 16 µg/mL (≈ 45.1 µM); in the experiment on Streptococcus pyogenes it was 4 µg/mL (≈ 11.3 µM). Further, the Activity in experiment [4] was 1 µM.

Turning to `NCC1CCN(c2cc3c(cc2F)c(=O)n(O)c(=O)n3C2CC2)C1` (configuration not stated), the MIC in the experiment on Escherichia coli [1] came to 8 µg/mL (≈ 23.9 µM); with Escherichia coli [2], 1 µg/mL (≈ 2.99 µM); in the experiment on Escherichia coli [3], 1 µg/mL (≈ 2.99 µM); against Staphylococcus aureus, 16 µg/mL (≈ 47.9 µM); in the experiment with Streptococcus pyogenes, 2 µg/mL (≈ 5.98 µM).

Consider `O=c1c2cc(F)c(N3CCCC3)cc2n(-c2ccc(F)cc2F)c(=O)n1O`, for which the MIC was greater than 64 µg/mL in the experiment with Escherichia coli [1]; 32 µg/mL (≈ 84.8 µM) against Escherichia coli [2]; 32 µg/mL (≈ 84.8 µM) against Escherichia coli [3]; 64 µg/mL (≈ 170 µM) with Enterococcus faecalis; 64 µg/mL (≈ 170 µM) with Staphylococcus aureus; 32 µg/mL (≈ 84.8 µM) in the experiment with Streptococcus pyogenes. Further, the Activity in experiment [4] is greater than 100 µM.

With `O=c1c2cc(F)c(-n3ccnc3)cc2n(C2CC2)c(=O)n1O`, the MIC in the experiment with Escherichia coli [1] was greater than 64 µg/mL; in the experiment with Escherichia coli [2] it was 8 µg/mL (≈ 26.5 µM); with Escherichia coli [3] it was 2 µg/mL (≈ 6.62 µM); against Enterococcus faecalis it was 64 µg/mL (≈ 212 µM); against Staphylococcus aureus, 64 µg/mL (≈ 212 µM); in the experiment on Streptococcus pyogenes, 64 µg/mL (≈ 212 µM). The Activity in experiment [4] was found to be 0.4 µM.

With `Cn1c(=O)n(O)c(=O)c2cc(F)c(N3CCCC3)cc21`, the MIC is 32 µg/mL (≈ 115 µM) with Escherichia coli [1]; 16 µg/mL (≈ 57.3 µM) with Escherichia coli [2]; 8 µg/mL (≈ 28.6 µM) in the experiment with Escherichia coli [3]; greater than 64 µg/mL in the experiment with Enterococcus faecalis; greater than 64 µg/mL with Staphylococcus aureus; greater than 64 µg/mL against Streptococcus pyogenes. Also, in experiment [4], the Activity is greater than 100 µM.

Take `N[C@@H]1[C@H]2CN(c3cc4c(cc3F)c(=O)n(O)c(=O)n4C3CC3)C[C@@H]12`: the MIC came to 1 µg/mL (≈ 3.01 µM) against Escherichia coli [1]; 0.25 µg/mL (≈ 0.752 µM) with Escherichia coli [2]; 0.25 µg/mL (≈ 0.752 µM) against Escherichia coli [3]; 4 µg/mL (≈ 12 µM) against Enterococcus faecalis; 4 µg/mL (≈ 12 µM) in the experiment on Staphylococcus aureus; 2 µg/mL (≈ 6.02 µM) against Streptococcus pyogenes. The Activity in experiment [4] was found to be 0.7 µM.

Take `C[C@H](N)[C@@H]1CCN(c2cc3c(cc2F)c(=O)n(O)c(=O)n3C2CC2)C1`: the MIC was found to be 8 µg/mL (≈ 23 µM) with Escherichia coli [1]; 0.12 µg/mL (≈ 0.344 µM) in the experiment with Escherichia coli [2]; 0.12 µg/mL (≈ 0.344 µM) against Escherichia coli [3]; 4 µg/mL (≈ 11.5 µM) with Enterococcus faecalis; 1 µg/mL (≈ 2.87 µM) with Staphylococcus aureus; 0.5 µg/mL (≈ 1.44 µM) in the experiment on Streptococcus pyogenes. The same molecule displayed an Activity in experiment [4] of 6.4 µM.

For the molecule `O=C(O)c1cn(C2CC2)c2cc(N3CCNCC3)c(F)cc2c1=O` [CIPROFLOXACIN], the MIC in the experiment on Enterococcus faecalis was determined as 0.4 µg/mL (≈ 1.21 µM); against Staphylococcus aureus, 4 µg/mL (≈ 12.1 µM); in the experiment with Streptococcus pyogenes, 2 µg/mL (≈ 6.04 µM). In experiment [4], this molecule returned an Activity of 0.4 µM.

With `O=c1[nH]c2cc(N3CCCC3)c(F)cc2c(=O)n1O`, the MIC against Escherichia coli [1] stood at 64 µg/mL (≈ 241 µM); in the experiment with Escherichia coli [2], 32 µg/mL (≈ 121 µM); against Escherichia coli [3], 16 µg/mL (≈ 60.3 µM); against Staphylococcus aureus it was 8 µg/mL (≈ 30.2 µM); against Streptococcus pyogenes, 32 µg/mL (≈ 121 µM). The Activity in experiment [4] is greater than 100 µM.

Take `N[C@H]1CCN(c2cc3c(cc2F)c(=O)n(O)c(=O)n3C2CC2)C1`: the MIC amounted to 1 µg/mL (≈ 3.12 µM) against Escherichia coli [1]; 0.3 µg/mL (≈ 0.937 µM) in the experiment on Escherichia coli [2]; 0.25 µg/mL (≈ 0.78 µM) with Escherichia coli [3]; 32 µg/mL (≈ 99.9 µM) in the experiment with Staphylococcus aureus; 4 µg/mL (≈ 12.5 µM) against Streptococcus pyogenes. The same molecule registered an Activity in experiment [4] of 2 µM.

Consider `CN1CC2CN(c3cc4c(cc3F)c(=O)n(O)c(=O)n4C3CC3)CC2C1` (configuration not stated), for which the MIC in the experiment on Escherichia coli [1] came to 4 µg/mL (≈ 11.1 µM); against Escherichia coli [2], 2 µg/mL (≈ 5.55 µM); in the experiment on Escherichia coli [3], 1 µg/mL (≈ 2.77 µM); in the experiment with Enterococcus faecalis it was 32 µg/mL (≈ 88.8 µM); with Staphylococcus aureus, 32 µg/mL (≈ 88.8 µM); in the experiment on Streptococcus pyogenes, 32 µg/mL (≈ 88.8 µM). Also, the Activity in experiment [4] came out at 7.8 µM.

For `O=c1c2cc(F)c(N3CCCC3)cc2n(Cc2ccccc2)c(=O)n1O`, the MIC was greater than 64 µg/mL against Escherichia coli [1]; 32 µg/mL (≈ 90 µM) in the experiment on Escherichia coli [2]; 16 µg/mL (≈ 45 µM) against Escherichia coli [3]; greater than 64 µg/mL in the experiment with Enterococcus faecalis; 16 µg/mL (≈ 45 µM) with Staphylococcus aureus; 32 µg/mL (≈ 90 µM) in the experiment on Streptococcus pyogenes. This molecule also registered an Activity in experiment [4] greater than 100 µM.

Regarding `NC1CN(c2cc3c(cc2F)c(=O)n(O)c(=O)n3C2CC2)C1`, the MIC against Escherichia coli [1] is 16 µg/mL (≈ 52.2 µM); against Escherichia coli [2], 0.25 µg/mL (≈ 0.816 µM); with Escherichia coli [3], 0.5 µg/mL (≈ 1.63 µM); against Staphylococcus aureus it was greater than 64 µg/mL; against Streptococcus pyogenes it was greater than 64 µg/mL. For the same molecule, the Activity in experiment [4] worked out at 18 µM.

In the case of `N[C@H]1CCN(c2c(F)cc3c(=O)n(O)c(=O)n(C4CC4)c3c2F)C1`, the MIC was found to be 8 µg/mL (≈ 23.6 µM) against Escherichia coli [1]; 2 µg/mL (≈ 5.91 µM) against Escherichia coli [2]; 1 µg/mL (≈ 2.96 µM) with Escherichia coli [3]; 16 µg/mL (≈ 47.3 µM) in the experiment with Enterococcus faecalis; 32 µg/mL (≈ 94.6 µM) with Staphylococcus aureus; 16 µg/mL (≈ 47.3 µM) in the experiment with Streptococcus pyogenes. The molecule further showed an Activity in experiment [4] of 0.28 µM.

Consider `CC(C)(N)[C@@H]1CCN(c2cc3c(cc2F)c(=O)n(O)c(=O)n3C2CC2)C1`, for which the MIC against Escherichia coli [1] came to 8 µg/mL (≈ 22.1 µM); with Escherichia coli [2], 2 µg/mL (≈ 5.52 µM); against Escherichia coli [3], 0.5 µg/mL (≈ 1.38 µM); in the experiment with Enterococcus faecalis it was 16 µg/mL (≈ 44.1 µM); in the experiment on Staphylococcus aureus, 16 µg/mL (≈ 44.1 µM); against Streptococcus pyogenes it was 32 µg/mL (≈ 88.3 µM). For the same molecule, the Activity in experiment [4] was determined as 2.2 µM.

Consider `O=c1c2cc(F)c(N3CCCC3)cc2n(C2CC2)c(=O)n1O`, for which the minimal inhibitory concentration (MIC) against Escherichia coli [1] was 8 µg/mL (≈ 26.2 µM); in the experiment with Escherichia coli [2] it was 0.1 µg/mL (≈ 0.328 µM); with Escherichia coli [3], 0.13 µg/mL (≈ 0.426 µM); against Staphylococcus aureus, 1 µg/mL (≈ 3.28 µM); against Streptococcus pyogenes, 16 µg/mL (≈ 52.4 µM). For the same molecule, the Activity in experiment [4] was 7 µM.

`CCn1c(=O)n(O)c(=O)c2cc(F)c(N3CCCC3)cc21`: the MIC was greater than 64 µg/mL against Escherichia coli [1]; 2 µg/mL (≈ 6.82 µM) against Escherichia coli [2]; 1 µg/mL (≈ 3.41 µM) against Escherichia coli [3]; 32 µg/mL (≈ 109 µM) against Staphylococcus aureus; 32 µg/mL (≈ 109 µM) with Streptococcus pyogenes. This molecule gave an Activity in experiment [4] greater than 100 µM.

As for `O=c1c2cc(F)c(N3C[C@@H]4CCCN[C@@H]4C3)cc2n(C2CC2)c(=O)n1O`, the MIC was found to be 8 µg/mL (≈ 22.2 µM) with Escherichia coli [1]; 2 µg/mL (≈ 5.55 µM) in the experiment with Escherichia coli [2]; 1 µg/mL (≈ 2.77 µM) in the experiment with Escherichia coli [3]; 64 µg/mL (≈ 178 µM) in the experiment on Enterococcus faecalis; 32 µg/mL (≈ 88.8 µM) against Staphylococcus aureus; 32 µg/mL (≈ 88.8 µM) in the experiment on Streptococcus pyogenes. For the same molecule, the Activity in experiment [4] stood at 5 µM.
